From PubChem BioAssay
Sampled rows, rich in hits. Any-hit rate of the full collection: about 4.1%.
KCNQ1 inh: inhibitors of human KCNQ1 potassium channel | P51787 | CHO-K1 KCNQ1, FluxOR thallium flux fluorescence; active compounds read high | B-score at 10 µM | actives 1.3% (n = 310,000);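 active means compounds whose thallium flux B-score, printed positive for inhibition, exceeds three library SD while starting fluorescence stays within three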;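 further: channel opened by potassium depolarization with thallium stimulus after 20 min compound exposure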
KCNK9 block: human KCNK9 channel inhibition. Q9NPC2. HEK293 KCNK9, FluxOR thallium flux fluorescence; active compounds read low. B-score at 10 µM. actives 1.2% (n = 310,000);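 active means ratio B-score over 3 SD below the library mean, with starting fluorescence within 5 SD of its mean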;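 further: negative B-score means less thallium flux so channel inhibition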
Target sequence (Q9NPC2 whole entry, looked up): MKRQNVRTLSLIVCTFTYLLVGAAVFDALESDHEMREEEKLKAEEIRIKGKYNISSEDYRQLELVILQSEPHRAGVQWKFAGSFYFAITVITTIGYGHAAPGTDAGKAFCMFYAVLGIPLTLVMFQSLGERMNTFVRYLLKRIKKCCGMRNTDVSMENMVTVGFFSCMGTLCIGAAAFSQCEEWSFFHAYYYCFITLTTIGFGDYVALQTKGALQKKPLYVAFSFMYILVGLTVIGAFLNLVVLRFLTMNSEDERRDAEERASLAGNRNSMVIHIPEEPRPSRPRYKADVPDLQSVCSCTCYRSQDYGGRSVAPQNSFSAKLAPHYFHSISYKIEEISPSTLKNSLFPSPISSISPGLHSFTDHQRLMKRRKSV
hERG rescue: hERG (human) protection from proarrhythmic block | actives 0.51% (n = 310,000) | CHO-hERG, FluxOR thallium flux, dofetilide IC70 present | Q12809 | activation (rescue from dofetilide block), less the hit threshold, % at 10 µM;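 active means activation above the mean of controls blocked by dofetilide plus 5 SD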;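 further: thallium influx through hERG after potassium depolarization seen as dye fluorescence rise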
KCNQ1 act: human KCNQ1 channel potentiation or activation. CHO-K1 KCNQ1, thallium flux FluxOR fluorescence; active compounds read high. B-score at 10 µM. actives 0.35% (n = 310,000);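 active means fluorescence ratio B-score, a plate-corrected score, at least three library SD, with initial intensity B-score within 5 SD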
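System: CHO-K1 cells stably expressing KCNQ1 / Medium: assay buffer for compound exposure, DMSO matched across wells / Reagent: thallium- and potassium-containing depolarizing buffer / Compound: one concentration, matched DMSO / Incubation: 20 min compound pretreatment at room temperature / Measured by: kinetic FluxOR fluorescence, 10 s baseline plus 110 s post-stimulus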
KCNK3 block: human KCNK3 channel inhibition, primary screen | O14649 | CHO-KCNK3 thallium flux, FluxOR fluorescence; active compounds read low | B-score at 10 µM | actives 0.84% (n = 340,000) | AID 602410;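 active means B-score under library mean minus 4 SD, starting fluorescence ratio at most library mean plus 5 SD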;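 further: more negative B-score means stronger inhibition of thallium flux through KCNK3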
Target sequence (O14649 whole entry, looked up): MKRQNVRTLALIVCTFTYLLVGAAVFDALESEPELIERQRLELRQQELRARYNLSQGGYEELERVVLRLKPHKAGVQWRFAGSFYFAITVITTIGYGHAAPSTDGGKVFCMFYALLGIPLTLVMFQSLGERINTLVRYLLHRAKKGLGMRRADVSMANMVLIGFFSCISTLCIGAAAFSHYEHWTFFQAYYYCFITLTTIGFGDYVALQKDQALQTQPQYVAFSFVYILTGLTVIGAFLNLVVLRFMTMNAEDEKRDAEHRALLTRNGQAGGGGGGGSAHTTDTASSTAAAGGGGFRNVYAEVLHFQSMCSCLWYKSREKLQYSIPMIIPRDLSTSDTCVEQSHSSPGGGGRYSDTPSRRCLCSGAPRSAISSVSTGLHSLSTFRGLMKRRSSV
KCC2 mod: modulates chloride dependent transport by human KCC2; Q9H2X9; B-score of Tl+ flux slope (higher = more flux/activation; lower = inhibition) at 10 µM; actives 2.2% (n = 190,000); AID 1456; KCC2 cells, thallium flux FluoZin-2 fluorescence;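 active means thallium flux slope and its plate-corrected score both differing from the plate sample mean at a set confidence after two filtering rounds, in either direction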;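 further: slope of fluorescence scaled to starting intensity during 10 to 20 s after thallium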
Of the large screens only hits and unclear results are named; the others gave an inactive call.

COc1ccc(/C=C(/NC(=O)c2ccccc2OC)C(=O)Nc2ccc(C(=O)O)cc2)cc1	none (no result: KCC2 mod)
CCOC(=O)C1=C(COC(=O)CNS(=O)(=O)c2ccc(NC(C)=O)cc2)NC(=O)NC1C (stereo not given)	none (no result: KCNQ1 inh, KCNK9 block, hERG rescue, KCNQ1 act, KCC2 mod)
Cc1ccc(OCC(=O)NNC(=O)C(=O)NC(C)(C)C)cc1	KCNQ1 act 8, KCC2 mod 13
C=C(C)Cn1c(CCNC(=O)CCC)nc2ccccc21	none
Cc1ccccc1NC(=O)C1C2CCCCC21 (stereo not given)	none (no result: KCC2 mod)
Cc1ccc(NC(=O)NNC(=O)COc2ccc(Cl)cc2)cc1	none (no result: KCC2 mod)
CC(=O)Nc1c2c3c(cccc3n(C)c1=O)C(=O)c1ccccc1-2	none (no result: KCC2 mod)
CC1(c2nnc(-c3ccc(Cl)cc3)o2)CC(c2c(Cl)cccc2Cl)=NO1 (stereo not given)	KCNK9 block -7.58
CCCOC(=O)C[N+](C)(C)CCOC1CC2CCC1(C)C2(C)C (stereo not given)	none
CCOC(=O)c1ccc(N2CCN(c3cc(C)ccc3C)CC2)c(N)c1	KCNK9 block -6.76 (no result: KCC2 mod)
COc1ccccc1/C=N/Nc1cc(N(C)C)nc(N(C)C)n1	KCNQ1 inh 6
CC1(C)C2CCC1(C)C(OCCNCCOC(=O)Nc1ccccc1)C2 (stereo not given)	none
CCOC(=O)C(C)Sc1ncc(-c2ccccc2)cn1 (stereo not given)	none
Cc1noc(/C=C/c2ccc(-c3ccccc3Cl)o2)c1[N+](=O)[O-]	KCNQ1 inh 7
Cc1ccc2[nH]c(=O)c(CN(CCc3ccccc3)C(c3nnnn3Cc3ccco3)C(C)C)cc2c1 (stereo not given)	KCNK3 block -8.87
COCCn1c(SCc2nc3ccccc3c(=O)[nH]2)nc2ccccc2c1=O	none
CC(C)CCn1c(=O)c2ccccc2c2ccccc2c1=O	KCNQ1 inh 6 (no result: KCC2 mod)
CCCn1nc(NS(=O)(=O)c2cccc3nonc23)c2cc3cc(C)ccc3nc21	none (no result: KCC2 mod)
CCN(c1ccccc1)S(=O)(=O)c1cccc(C(=O)N(C)CC(=O)Nc2ccc(F)c(F)c2F)c1	none (no result: KCNQ1 inh, KCNK9 block, hERG rescue, KCNQ1 act, KCC2 mod)
N#Cc1c2ccc(O)cc2n2ccccc12	KCC2 mod -4.22
COc1ccccc1C(=O)Nc1onc(C)c1C#N	hERG rescue 6.2
COc1cc(/C=N/N=C(N)N)ccc1OCc1ccccc1Cl	KCNQ1 inh 10
CC(=O)Nc1cccc(NC(=O)c2c(-c3c(Cl)cccc3Cl)noc2C)c1	none
Cc1cc[n+](-c2[nH]c(=O)sc2/C=N/NC([S-])=Nc2ccccc2)cc1C	none
C/C(=N\NC(=S)Nc1cccc(C)c1)c1ccccc1	KCC2 mod 7.4
O=C(CCN=C1NS(=O)(=O)c2ccccc21)OCc1cccc(Cl)c1	none (no result: KCC2 mod)
CCCCOC(=O)CSc1nc2c(cc1C#N)C(=O)CC(C)(C)C2	KCNK9 block -8.1
Oc1[nH]c2c(Cl)cc(Cl)cc2c1N=NC(=S)NCC1CCCO1 (stereo not given)	hERG rescue 12, KCNQ1 act 52, KCC2 mod 56
CC(=O)c1ccc(NC(=O)C(C)Sc2nnc(C3CCCCC3)o2)cc1 (stereo not given)	none (no result: KCNK3 block, KCC2 mod)
COc1cc(NC(=O)c2cc3c(=O)n(C)c4ccccc4c3n2C)cc(OC)c1OC	none (no result: KCC2 mod)
O=C(Nc1ccccc1C(=O)O)c1ccc2c(c1)C(=O)N(c1cccc([N+](=O)[O-])c1)C2=O	hERG rescue 7.0 (no result: KCC2 mod)
CN1/C(=C/c2cccc[n+]2CCO)Sc2ccccc21	none (no result: KCC2 mod)
O=C(Nc1n[nH]c(C(F)(F)F)n1)C1CC1	hERG rescue 4.7
Cn1c(=S)[nH]c2ccccc21	none (no result: KCC2 mod)
CCN(C[C@H]1N[C@@](Cc2ccccc2)(C(=O)OC)[C@H]2C(=O)N(C)C(=O)[C@@H]12)C(=O)C1CCCCC1	none (no result: KCNQ1 inh, KCNK9 block, hERG rescue, KCNQ1 act, KCC2 mod)
COc1ccc(-c2cc(=O)oc3cc(OCC(=O)NCC4CCC(C(=O)O)CC4)ccc23)cc1 (stereo not given)	none (no result: KCC2 mod)
Cc1ccc(C)c(-c2cc(C(=O)Nc3sc(C)c(C)c3C(N)=O)c3ccccc3n2)c1	KCNQ1 inh 6 (no result: KCC2 mod)
O=C(NC(=S)Nc1ccccc1Cl)c1csnn1	hERG rescue 60, KCC2 mod 17
N#CC1=C(N)SC(N)=C(C#N)C1c1ccc(C(F)(F)F)cc1	KCNQ1 act 53 (no result: KCNK3 block)
COc1ccc(NC(=O)N2CCN(c3cccc(C(F)(F)F)c3)CC2)cc1OC	none
CCC(C)Sc1cc(-c2nc3ccccn3c2NC2CCCCC2)ccc1OC (stereo not given)	KCNQ1 inh 8 (no result: KCC2 mod)
O=S(=O)(/C=C/C=C/S(=O)(=O)c1ccccc1)c1ccccc1	none (no result: KCNQ1 inh, KCNK9 block, hERG rescue, KCNQ1 act, KCC2 mod)
CC1CCN(C(C(=O)Nc2ccc(C(C)C)cc2)c2ccc3c(c2)OCO3)CC1 (stereo not given)	KCNK9 block -8.1
Oc1c(Cl)cc(Cl)c2c1NCCC2	KCC2 mod 13.6
COc1ccc(CNC(=O)CSc2nc3[nH]ncc3c(=O)n2-c2ccccc2Br)cc1	none (no result: KCNK3 block)
COC(=O)C1=C(C(=O)OC)[C@@H]2N(Cc3ccccc3)c3ccccc3[C@@]23C[C@@H](C(=O)OC)N(C(=O)C2CCC2)C3=N1	KCNK9 block -7.69 (no result: KCNK3 block, KCC2 mod)
COc1ccc(NC(=S)Nc2cccc(C(C)=O)c2)cc1OC	none
Cc1cc2nc(-c3ccc(SCc4ccccc4C#N)nc3)[nH]c2cc1C	KCNQ1 inh 7 (no result: KCC2 mod)
CCCCn1nnc(NC(=O)Cc2ccc(Cl)cc2)n1	hERG rescue 6.0
Cc1nc(N2CCC(C)CC2)c2c(C)c(C(=O)Nc3ccc(C(F)(F)F)cc3)sc2n1	KCNQ1 inh 10
C=CCn1c(COc2ccccc2)nnc1SC(C)C(=O)N/N=C/c1cc(Cl)ccc1O (stereo not given)	KCNQ1 inh 7
CCc1ccc(C2C(C#N)=C(N)SC(N)=C2C#N)cc1	KCC2 mod 7.91
O=S(=O)(NCc1ccc2c(c1)OCO2)c1cccc2cccnc12	none
COc1ccc(NC(=O)CSc2nnc(COc3ccccc3)n2Cc2ccco2)cc1OC	hERG rescue 5.1 (no result: KCC2 mod)
CCCn1nc(C(=O)Nc2cccc(S(=O)(=O)N(C)c3ccccc3)c2)c2ccccc2c1=O	KCNK3 block -9.2 (no result: KCNQ1 inh, KCNK9 block, hERG rescue, KCNQ1 act, KCC2 mod)
C=CCn1c(-c2csc3c2CCC(C)C3)n[nH]c1=S (stereo not given)	none
CCCC(=O)c1ccc(-c2ccccc2)cc1	KCNK9 block -7.4
